Rpn11 block: Rpn11 (human) deubiquitinase inhibition; O00487; human 26S proteasome, Ub4-pepOG fluorescence polarization; 20S core pre-blocked with epoxomicin; inhibition, % at 20 µM; 0.59% of 360,000 active; AID 588493;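 active = inhibition at 20 µM, scaled to each plate's controls, above about 33%, limit read from the data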
Target sequence (O00487 whole entry, looked up): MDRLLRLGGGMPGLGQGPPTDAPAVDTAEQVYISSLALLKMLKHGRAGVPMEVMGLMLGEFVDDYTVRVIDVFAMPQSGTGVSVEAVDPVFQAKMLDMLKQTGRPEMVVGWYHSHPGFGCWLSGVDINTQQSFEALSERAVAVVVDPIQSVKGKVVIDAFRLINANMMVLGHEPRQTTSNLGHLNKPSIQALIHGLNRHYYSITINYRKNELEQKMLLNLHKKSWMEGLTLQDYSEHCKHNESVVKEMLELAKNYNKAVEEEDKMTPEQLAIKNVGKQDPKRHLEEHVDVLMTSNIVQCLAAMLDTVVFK
IDE act: activators of human insulin-degrading enzyme in cells; HEK cells, FAbeta-B cleavage, fluorescence polarization; 0% vehicle, 100% cell-free pure enzyme wells; activation, % at 5.96 µM; 0.073% of 340,000 active;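 active = activation above the mean of all tested compounds plus 3 SD, set per screening campaign, cut at about 17% in these data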
CSN inh: inhibitors of human CSN-mediated cullin deneddylation. Q92905. Purified CSN, SCF-Nedd8-OG deneddylation, fluorescence polarization. inhibition, % at 12.5 µM. 0.38% of 360,000 active. AID 651999;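 active = pattern-corrected inhibition above about 35%, with an unprinted fluorescence ratio check between 0.5 and 1.5, limit read from the data, passing the limit was not always enough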;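 note: 0% = enzyme with substrate and 100% = substrate without enzyme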
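Assay system: HEK293T-derived human Csn5 enzyme; quantity: 0.24 nM enzyme; medium: Tris/NaCl/DTT buffer, pH 7.5; also added: substrate SCFSkp2-Nedd8OG, 10 nM; doses: 12.5 µM compound; schedule: 90 min reaction at room temperature; signal: FP; read-out: % inhibition of substrate cleavage by Csn5; benchmarks: substrate-only high control, full reaction low control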
HNF4A DNA FP: change in binding of human HNF4 alpha to DNA. P41235. HNF4a-FITC DNA binding, fluorescence polarization, 1 h. activity change, % at 10 µM. 0.3% of 360,000 active. AID 1224865; in the data active = activity change above about 30%, passing the limit was not always enough
IDE cell inh: inhibits human insulin-degrading enzyme in HEK cells | inhibition, % at 5.59 µM | FAbetaB cleavage, fluorescence polarization | 0.41% of 320,000 active | AID 434962 | P14735;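 active = percent inhibition above the average of all tested compounds plus 3 SD, set per screening campaign, cut at about 16% in these data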;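 note: IDE supplied by intact live HEK cells; FP after avidin binding of uncleaved biotin substrate so inhibition keeps polarization high; 0% = DMSO wells and 100% = 60 µM reference IDE inhibitor Ii1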
TPT1 inh: C. albicans TPT1 enzyme inhibition; inhibition, % at 5 µM; 0.81% of 300,000 active; recombinant caTPT1, FP RNA substrate dephosphorylation;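 active = inhibition above the mean of all tested compounds plus 3 SD, set per screening campaign, cut at about 24% in these data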;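 note: plate controls were DMSO alone for no effect and ferristatin control at 100 nM for full effect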
Starred values were filed as active, the others as inactive; . = no result given; ! = not active in a repeat. Rows were chosen to be rich in hits. Some 1.7% of all compounds tested hit in one or more screens of this group.

SMILES	Rpn11 block	IDE act	CSN inh	HNF4A DNA FP	IDE cell inh	TPT1 inh
OC(c1ccccc1)C(NCCNCc1ccccc1)c1ccccc1 (stereo not given)	-1	2	-4	1	.	.
Cn1cc(C(=O)C(=O)N2CCCCC2)c2ccccc21	10	-1	-1	-1	.	.
CCCCn1nnnc1C(c1ccccc1)N1CCN(c2ccc(C)cc2)CC1 (stereo not given)	.	.	4	-3	.	.
COc1ccc(S(=O)(=O)N(C(C)=O)c2ccc3oc(=O)sc3c2)cc1	-4	-19	-1	1	25*	1
C(C#CCCCCCCCCC[n+]1ccccc1)#CCCCCCCCCC[n+]1ccccc1	-26	3	35*!	77*	4	-4
CC(C)[C@H](NC(=O)OC(C)(C)C)c1cc(C(=O)NCCc2c[nH]c3ccccc23)c(N)s1	.	.	7	18	.	.
CCOc1ccc(NC(=O)CN(C)C(=O)c2cc(-c3ccco3)nc3ccccc23)cc1OCC	6	-3	-2	0	.	.
N#CC1=C(N)SC(N)=C(C#N)C1CCC1CCCCC1	.	.	.	.	2	110*
Cc1ccc2[nH]c3c(N4CCc5ccccc5C4)ncnc3c2c1	8	-17	4	7	62*	2
CC(C)CCn1nnnc1CN1CCN(c2ccccc2)CC1	-6	18*	-6	-1	1	0
CC[C@]12c3[nH]c4cc(-c5ccco5)ccc4c3CCN1C(=O)[C@@H](CC(=O)NCc1ccc(OC)c(OC)c1)C[C@@H]2C(=O)N1CCN(C(=O)C2CC2)CC1	10	1	0	5	.	.
O=C1c2cccc3c(O)ccc(c23)C(=O)N1Cc1ccccc1	-151	59*	-74	-73	-16	-47
Cn1ccc2c(N(Cc3ccccc3)Cc3ccccc3)cc3c(c21)C1CCC3O1 (stereo not given)	3	.	84*	2	.	.
CCNC(=O)C1(C)CCN(C(=O)c2ccccc2F)C1 (stereo not given)	-6	.	0	0	.	.
COC(=O)c1c(C)[nH]c(O)c1C=Nc1ccc(Oc2ccccc2)cc1	34	3	90*	17	4	2
COc1ccc(/C=N\NC(=O)c2ccc([N+](=O)[O-])c(C)c2)cc1COc1ccccc1C(N)=O	21	5	35*	11	7	-5
CCCCNc1ccc2c3c(cccc13)C(=O)N(CCCC)C2=O	-133	45*	-76	-110	.	.
COc1ccc(NCC(O)COc2ccc(C(C)(C)C)cc2)cc1 (stereo not given)	-3	22*	7	-2	-2	-5
CC(C)C#Cc1cnc2c(c1)C(=O)N([C@H](C)CO)C[C@@H](C)[C@H](CN(C)C(=O)Nc1ccccc1F)O2	-2	.	-2	3	.	.
O=C1CCN2C=Nc3cccc4ccc1c2c34	-173	41*	-73	-81	-21	-141
COc1ccc(NC(=O)CSc2nc3n[nH]c(C)c3c(=N)n2-c2ccc(Cl)c(C)c2)cc1OC	4	6	36*	-2	-18	1
Cc1ccnc(N/C=C(/NC(=O)c2ccccc2)C(=O)N/N=C\c2ccc(Cl)cc2)n1	6	-29	2	-5	32*	1
COc1cccc(NC(=O)C2(C)CCN2C(=O)CC2CC2)c1 (stereo not given)	-12	.	1	-2	.	.
OC(c1ccc(Cl)c(F)c1)c1ncc(-c2cccc(F)c2)[nH]1 (stereo not given)	-4	.	3	-1	.	.
NC(Cc1ccc(C(F)(F)F)cc1)c1csc(NC(=O)NCCc2ccccc2)n1 (stereo not given)	3	.	-2	3	.	.
SMILES	Rpn11 block	IDE act	CSN inh	HNF4A DNA FP	IDE cell inh	TPT1 inh
CCOc1ccc2[nH]c3c(NCC(C)C)ncnc3c2c1	-8	-4	-3	5	3	2
COC(=O)C[C@H]1CC[C@@H](NC(=O)c2ccncc2)[C@@H](CO)O1	.	.	3	0	.	.
CC(C)C(=O)Nc1ccc(-c2ccc3nncn3n2)cc1	4	6	1	-1	8	0
Cc1ccc2sc(C)[n+](CCCS(=O)(=O)[O-])c2c1	-8	3	-2	-4	0	-2
O=S(=O)(Nc1nc(-c2ccco2)c(-c2ccco2)s1)c1ccc(F)cc1F	6	.	39*	-9	.	.
C=CC(=O)Nc1cccc(Oc2ccnc3[nH]ccc23)c1	95*	4	122*	174	.	.

Screening results (PubChem)
